Results: ChEMBL document CHEMBL1122043, “A new class of nitrosoureas. 4. Synthesis and antitumor activity of disaccharide derivatives of 3,3-disubstituted 1-(2-chloroethyl)-1-nitrosoureas” (J Med Chem, 1982)

Assays:
L1210 [1] = assay: Antitumor activity against Leukemia L1210 cells in male BDF1 mice at the dose of 400 mg/kg/day x5 (i.p.) expressed as maximal increase in life-span; type: functional, Mus musculus; conditions: route intraperitoneal
Method in brief: (§1)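 L1210 leukemia cells (10^5) given ip to male BDF1 mice. Ip dosing started 24 h after inoculation and was given once daily for 5 days. Life-span increase was calculated as ILS (%) = (T/C-1) × 100. Optimal dose was the daily dose giving the maximum increase in life-span.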

[2] = Therapeutic index value for anti-Ehrlich activity.; conditions: mouse; for selectivity ratio: read-out: TI
Method in brief: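 Ehrlich ascites cells (10^6) were inoculated ip into 5 female ICR mice. Ip dosing began 24 h later and was given once daily for 5 days. Therapeutic ratio = MTD/MED. MED is the minimum dose giving 100% inhibition of tumor growth. MTD is the maximum dose giving 100% inhibition without mouse deaths.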

[3] = Therapeutic index value for anti-L1210 activity.; conditions: mouse; for selectivity ratio: read-out: TI
Method in brief: (§2)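 Mice were male BDF1 inoculated ip with 10^5 L1210 cells. Ip treatment began 24 h later. Therapeutic ratio = OD/ILS30. ILS30 is the daily dose giving a 30% increase in life-span over control. OD is the daily dose giving the maximum increase in life-span.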

L1210 [4] = assay: Antitumor activity against Leukemia L1210 cells in male BDF1 mice at the dose of 230 mg/kg/day x1 (i.p.) expressed as maximal increase in life-span; type: functional, Mus musculus; conditions: route intraperitoneal
Method in brief: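 Male BDF1 mice (six or eight) received 10^5 L1210 cells ip. A single ip dose, in (mg/kg)/day × 1, was given 24 h after inoculation. ILS (%) = (T/C-1) × 100. The optimal dose was the dose giving the maximum increase in life-span.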

L1210 [5] = assay: Antitumor activity against Leukemia L1210 cells in BDF1 mice at the dose of 130 mg/kg/ day *5 (i.p.) expressed as maximal increase in life-span; type: functional, Mus musculus; conditions: route intraperitoneal; in the assay text read “25 mg/kg/ day” for “130 mg/kg/ day”; method in brief: as §1
L1210 [6] = assay: Antitumor activity against Leukemia L1210 cells in BDF1 mice at the dose of 50 mg/kg/day x5 (i.p.) expressed as maximal increase in life-span; type: functional, Mus musculus; conditions: route intraperitoneal; method in brief: as §1
[7] = […] required for antitumor activity against Ehrlich ascites carcinoma cells in […] mice.; type: functional, Mus musculus
L1210 [8] = assay: Antitumor activity against Leukemia L1210 cells in male BDF1 mice at the dose of 100 mg/kg/day x5 (i.p.) expressed as maximal increase in life-span; type: functional, Mus musculus; conditions: route intraperitoneal; method in brief: as §1
[9] = Therapeutic index value for anti L1210 activity; Inactive; method in brief: as §2
L1210 [10] = assay: Antitumor activity against Leukemia L1210 cells in male BDF1 mice at the dose of 200 mg/kg/day x5 (i.p.) expressed as maximal increase in life-span; type: functional, Mus musculus; conditions: route intraperitoneal; method in brief: as §1
L1210 [11] = assay: Antitumor activity against Leukemia L1210 cells in BDF1 mice at the dose of 6.25 mg/kg/day x5 (i.p.) expressed as maximal increase in life-span; type: functional, Mus musculus; conditions: route intraperitoneal; method in brief: as §1
L1210 [12] = assay: Antitumor activity against Leukemia L1210 cells in male BDF1 mice at the dose of 6.25 mg/kg/day x5 (i.p.) expressed as maximal increase in life-span; type: functional, Mus musculus; conditions: route intraperitoneal; method in brief: as §1
L1210 [13] = assay: Antitumor activity against Leukemia L1210 cells in BDF1 mice at the dose of 6.25 mg/kg/day x 5 (ip), maximum increase in life-span; type: functional, Mus musculus
Method in brief: (§3)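 Male BDF1 mice were inoculated ip with 10^5 L1210 leukemia cells. Drug was given ip once daily for 5 days, starting 24 h after inoculation. ILS (%) = (T/C-1) × 100. The recorded value is the ILS at the optimal dose, meaning the daily dose giving the maximum increase in life-span.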

[14] = Maximum tolerated dose required antitumor activity against Ehrlich ascites carcinoma cells in female ICR mice.
[15] = Minimum effective dose required for antitumor activity against Ehrlich ascites carcinoma cells in female ICR mice.
L1210 [16] = assay: Antitumor activity against Leukemia L1210 cells in BDF1 mice at the dose of 25 mg/kg/day x1 (i.p.) expressed as maximal increase in life-span; conditions: route intraperitoneal
L1210 [17] = assay: Antitumor activity against Leukemia L1210 cells in male BDF1 mice at the dose of 50 mg/kg/day x5 (i.p.) expressed as maximal increase in life-span; type: functional, Mus musculus; conditions: route intraperitoneal; method in brief: as §1
L1210 [18] = assay: Antitumor activity against Leukemia L1210 cells in BDF1 mice at the dose of 400 mg/kg/day x 5 (ip), maximum increase in life-span; type: functional, Mus musculus; method in brief: as §3
L1210 [19] = assay: Antitumor activity against Leukemia L1210 cells in male BDF1 mice at the dose of 200 mg/kg/day x5 (ip) expressed as maximal increase in life-span; type: functional, Mus musculus; method in brief: as §1
L1210 [20] = assay: Antitumor activity against Leukemia L1210 cells in male BDF1 mice at the dose of 25 mg/kg/day x5 (i.p.) expressed as maximal increase in life-span; type: functional, Mus musculus; conditions: route intraperitoneal; method in brief: as §3
L1210 [21] = assay: Antitumor activity against Leukemia L1210 cells in BDF1 mice at the dose of 50 mg/kg/day x 1 (i.p.), ILS30; conditions: route intraperitoneal

## CC(C)CN(C(=O)N(CCCl)N=O)C1OC(COC2OC(CO)C(O)C(O)C2O)C(O)C(O)C1O (stereo unspecified)
L1210 [1]
  ILS30: 350
[2]
  selectivity ratio: 1
[3]
  selectivity ratio: 1.1

## CC(C)CN(C(=O)N(CCCl)N=O)C1OC(CO)C(O)C(O)C1O (stereo unspecified)
L1210 [4]
  ILS30: 2.6
L1210 [5]
  ILS30: 0.73
L1210 [6]
  ILS30: 1
[3]
  TI: 34.2
  selectivity ratio: 50

## CCC(C)N(C(=O)N(CCCl)N=O)C1OC(CO)C(OC2OC(CO)C(O)C(O)C2O)C(O)C1O (stereo unspecified)
[7]
  MED: 1.56 mg kg-1 5day-1
L1210 [8]
  ILS30: 1.5
[2]
  selectivity ratio: 128
[3]
  selectivity ratio: 66.7

## CN(C(=O)N(CCCl)N=O)C1OC(CO)C(OC2OC(CO)C(O)C(O)C2O)C(O)C1O (stereo unspecified)
L1210 [8]
  ILS30: 8.8
[2]
  selectivity ratio: 32
[3]
  selectivity ratio: 11.4

## CC(C)N(C(=O)N(CCCl)N=O)C1OC(CO)C(OC2OC(CO)C(O)C(O)C2O)C(O)C1O (stereo unspecified)
L1210 [8]
  ILS30: 5.4
[2]
  selectivity ratio: 32
[3]
  selectivity ratio: 18.5

## CCCCCCCCCCCCCCCCN(C(=O)N(CCCl)N=O)C1OC(CO)C(OC2OC(CO)C(O)C(O)C2O)C(O)C1O (stereo unspecified)
[2]
  selectivity ratio: 32
[9]
  TI: Not Active

## O=NN(CCCl)C(=O)N(CC1CCCO1)C1OC(CO)C(OC2OC(CO)C(O)C(O)C2O)C(O)C1O (stereo unspecified)
[7]
  MED: 3.12 mg kg-1 5day-1
L1210 [10]
  ILS30: 6
[2]
  selectivity ratio: 64
[3]
  selectivity ratio: 33.3

## CCCCCN(C(=O)N(CCCl)N=O)C1OC(CO)C(OC2OC(CO)C(O)C(O)C2O)C(O)C1O (stereo unspecified)
[7]
  MED: 3.12 mg kg-1 5day-1
L1210 [8]
  ILS30: 3.5
[2]
  selectivity ratio: 64
[3]
  selectivity ratio: 28.6

## COCCN(C(=O)N(CCCl)N=O)C1OC(CO)C(OC2OC(CO)C(O)C(O)C2O)C(O)C1O (stereo unspecified)
[7]
  MED: 3.12 mg kg-1 5day-1
L1210 [10]
  ILS30: 17
[2]
  selectivity ratio: 64
[3]
  selectivity ratio: 11.8

## C=CCCN(C(=O)N(CCCl)N=O)C1OC(CO)C(OC2OC(CO)C(O)C(O)C2O)C(O)C1O (stereo unspecified)
[7]
  MED: 1.56 mg kg-1 5day-1
L1210 [10]
  ILS30: 3.1
[2]
  selectivity ratio: 128
[3]
  selectivity ratio: 64.5

## C=C(C)CN(C(=O)N(CCCl)N=O)C1OC(CO)C(OC2OC(CO)C(O)C(O)C2O)C(O)C1O (stereo unspecified)
[7]
  MED: 1.56 mg kg-1 5day-1
L1210 [10]
  ILS30: 3.2
[2]
  selectivity ratio: 128
[3]
  selectivity ratio: 62.5

## CCOCCN(C(=O)N(CCCl)N=O)C1OC(CO)C(OC2OC(CO)C(O)C(O)C2O)C(O)C1O (stereo unspecified)
[7]
  MED: 3.12 mg kg-1 5day-1
L1210 [8]
  ILS30: 2.7
[2]
  selectivity ratio: 64
[3]
  selectivity ratio: 37

## O=NN(CCCl)C(=O)N[C@@H]1O[C@H](CO)[C@@H](O)[C@H](O)[C@H]1O
L1210 [11]
  ILS30: 0.8
L1210 [12]
  ILS30: 0.8
L1210 [13]
  ILS max: >198.6%
[2]
  selectivity ratio: 32
[3]
  selectivity ratio: 7.8
[14]
  MTD: 12.5 mg kg-1 5day-1
[15]
  MED: 0.39 mg kg-1 5day-1
L1210 [16]
  ILS30: 1.1

## COCCCN(C(=O)N(CCCl)N=O)C1OC(CO)C(OC2OC(CO)C(O)C(O)C2O)C(O)C1O (stereo unspecified)
[7]
  MED: 3.12 mg kg-1 5day-1
L1210 [10]
  ILS30: 7.5
[2]
  selectivity ratio: 64
[3]
  selectivity ratio: 26.7

## CCCN(C(=O)N(CCCl)N=O)C1OC(CO)C(OC2OC(CO)C(O)C(O)C2O)C(O)C1O (stereo unspecified)
L1210 [8]
  ILS30: 4.9
[2]
  selectivity ratio: 64
[3]
  selectivity ratio: 20.4

## CCCCCCN(C(=O)N(CCCl)N=O)C1OC(CO)C(OC2OC(CO)C(O)C(O)C2O)C(O)C1O (stereo unspecified)
L1210 [17]
  ILS30: 14
[2]
  selectivity ratio: 32
[3]
  selectivity ratio: 3.6

## O=NN(CCCl)C(=O)N(Cc1ccc(Cl)cc1)C1OC(CO)C(OC2OC(CO)C(O)C(O)C2O)C(O)C1O (stereo unspecified)
[7]
  MED: 1.56 mg kg-1 5day-1
L1210 [10]
  ILS30: 20
[2]
  selectivity ratio: 128
[3]
  selectivity ratio: 10

## O=NN(CCCl)C(=O)N(CC1CCCCC1)C1OC(CO)C(OC2OC(CO)C(O)C(O)C2O)C(O)C1O (stereo unspecified)
[7]
  MED: 3.12 mg kg-1 5day-1
L1210 [8]
  ILS30: 8
[2]
  selectivity ratio: 32
[3]
  selectivity ratio: 12.5

## O=NN(CCCl)C(=O)N(CC1CC1)C1OC(CO)C(OC2OC(CO)C(O)C(O)C2O)C(O)C1O (stereo unspecified)
[7]
  MED: 1.56 mg kg-1 5day-1
L1210 [8]
  ILS30: 3.5
[2]
  selectivity ratio: 64
[3]
  selectivity ratio: 28.6

## CC(=O)OCC1OC(N(CC(C)C)C(=O)N(CCCl)N=O)C(OC(C)=O)C(OC(C)=O)C1COCC1OC(COC(C)=O)C(OC(C)=O)C(OC(C)=O)C1OC(C)=O (stereo unspecified)
L1210 [18]
  ILS max: 18%

## C=CCN(C(=O)N(CCCl)N=O)C1OC(CO)C(OC2OC(CO)C(O)C(O)C2O)C(O)C1O (stereo unspecified)
[7]
  MED: 1.56 mg kg-1 5day-1
L1210 [8]
  ILS30: 2
[2]
  selectivity ratio: 64
[3]
  selectivity ratio: 50

## CCCCN(C(=O)N(CCCl)N=O)C1OC(CO)C(OC2OC(CO)C(O)C(O)C2O)C(O)C1O (stereo unspecified)
[7]
  MED: 6.25 mg kg-1 5day-1
L1210 [8]
  ILS30: 4.5
[2]
  selectivity ratio: 32
[3]
  selectivity ratio: 22.2

## CC(C)CN(C(=O)N(CCCl)N=O)C1OC(CO)C(OC2OC(CO)C(O)C(O)C2O)C(O)C1O (stereo in doubt; 37)
L1210 [8]
  ILS30: 1.2
L1210 [4]
  ILS30: 7.3
[2]
  TI: 256

## CC(C)CN(C(=O)N(CCCl)N=O)C1OC(CO)C(OC2OC(CO)C(O)C(O)C2O)C(O)C1O (stereo in doubt; 63)
[7]
  MED: 100 mg kg-1 5day-1
L1210 [19]
  ILS30: 160
[2]
  TI: 2
[3]
  TI: 1.3

## O=NN(CCCl)C(=O)NC1CCCCC1 [LOMUSTINE]
L1210 [20]
  ILS30: 4.9
[2]
  selectivity ratio: 4
[3]
  selectivity ratio: 5.1
L1210 [21]
  ILS30: 9.3 mg/kg
[14]
  MTD: 50 mg kg-1 5day-1
[15]
  MED: 12.5 mg kg-1 5day-1

## Cc1ncc(CNC(=O)N(CCCl)N=O)c(N)n1 [NIMUSTINE]
L1210 [20]
  ILS30: 2.9
[2]
  selectivity ratio: 8
[3]
  selectivity ratio: 9.3
[14]
  MTD: 25 mg kg-1 5day-1
[15]
  MED: 3.12 mg kg-1 5day-1
